Measurements from different studies.
Target: Mitogen-activated protein kinase kinase kinase 9 (MAP3K9, Homo sapiens, UniProt P80192)

Structure (SMILES)	observed	mode	method	tested at	endpoint	result
CC(C)c1ccc(NC(=O)c2cccs2)c(-c2nc3ccccc3[nH]c2=O)c1	enzyme activity	inhibitor	–	1 µM	activity vs control	92%
CCS(=O)(=O)c1cc2cc(C[C@](O)(CC(C)(C)c3ccc(F)cc3C(N)=O)C(F)(F)F)[nH]c2cn1	cell-free assay	–	competition with immobilised ligand	1 µM	remaining binding	98%
O=C1NC(=O)c2cc(Nc3ccc(F)cc3)c(Nc3ccc(F)cc3)cc21	cell-free assay	–	–	0.5 µM	remaining signal	102%
C[C@@H]1CN(c2cc(-c3nn(C)c4ccc(OC5(C)CC5)cc34)ncn2)C[C@H](C)O1	cell-free assay	–	competition with immobilised ligand	1 µM	remaining binding	100%
NS(=O)(=O)c1ccc(CNc2ccnc(Nc3cccc(NC(=O)N4CCCC4)c3)n2)cc1	enzyme activity	inhibitor	radiometric	1 µM	remaining activity	86%
Cc1ccc(C(=O)NCc2ccsc2)cc1C#Cc1cn(C(C)C)c2ncnc(N)c12	enzyme activity	inhibitor	–	1 µM	activity vs control	25%
NS(=O)(=O)c1ccc(CNc2nc(Nc3cccc(CN4CCOCC4)c3)ncc2Br)cc1	enzyme activity	inhibitor	radiometric	1 µM	remaining activity	25%
Cc1nc(N2CC[C@@H](O)C2)ncc1-c1cc(C(F)(F)F)cc2[nH]ncc12	binding	–	competition with immobilised ligand	1 µM	remaining binding	100%
NS(=O)(=O)c1ccc(CNc2nc(Nc3cccc(NC(=O)N4CCCC4)c3)ncc2C2CC2)cc1	enzyme activity	inhibitor	radiometric	1 µM	remaining activity	89%
O=C(O)c1cc(-c2ccc(C3CCNCC3)cc2)c2ccc(-c3ccc(C(F)(F)F)cc3)cc2c1	cell-free assay	–	competition with immobilised ligand	1 µM	remaining binding	100%
COc1cc2c(Nc3ccc(Br)cc3F)ncnc2cc1OCC1CCN(C)CC1	cell-free assay	–	–	0.5 µM	remaining signal	96.1%
Cc1c[nH]c2nccc(Oc3c(F)cc(Nc4cc(Cl)nc(N)n4)cc3F)c12	cell-free assay	–	competition with immobilised ligand	0.1 µM	remaining binding	89%
CNC(=O)c1cc(Oc2ccc(NC(=O)Nc3ccc(Cl)c(C(F)(F)F)c3)cc2)ccn1	enzyme activity	inhibitor	–	10 µM	inhibition	23%
CCCCNc1ncc2c(-c3ccc(F)cc3)nn(C[C@H]3CC[C@H](N)CC3)c2n1	target engagement in cells	inhibitor	chemoproteomics	20 mM	inhibition	54.9%
O=C(NCCCNc1nc(Nc2cccc(NC(=O)N3CCCC3)c2)ncc1I)c1cccs1	enzyme activity	inhibitor	radiometric	1 µM	remaining activity	4%
C=CC(=O)Nc1cc(Nc2nccc(Nc3cc(Cl)c(F)cc3C(C)(C)O)n2)c(OC)cc1N1CC[C@@H](N(C)C)C1	enzyme activity	inhibitor	–	1 µM	inhibition	33%
Brc1cnc(Nc2cccc(CN3CCOCC3)c2)nc1NCCc1c[nH]cn1	enzyme activity	inhibitor	radiometric	1 µM	remaining activity	-1%
CC/C(=N\NC(=O)NCc1cccc(O)c1)c1ccc(O)c(C)c1O	enzyme activity	inhibitor	–	0.1 µM	inhibition	5.1%
N#CCCc1ccc2c(c1)-c1[nH]c3ccc([N+](=O)[O-])cc3c1CC(=O)N2	cell-free assay	–	–	0.5 µM	remaining signal	18.2%
Cc1ccc(Nc2nccc(N(C)c3ccc4c(C)n(C)nc4c3)n2)cc1S(N)(=O)=O	enzyme activity	inhibitor	–	10 µM	inhibition	92%
O=C(Nc1cnn(-c2csc(C(=O)NC3COC3)c2)c1)Nc1ccccc1Cl	enzyme activity	inhibitor	–	5 µM	remaining activity	95.1%
CN(C)CC#Cc1ccc(OCCCc2sc(N3CCc4cccc(C(=O)Nc5nc6ccccc6s5)c4C3)nc2C(=O)O)c(F)c1	cell-free assay	–	competition with immobilised ligand	1 µM	remaining binding	92%
Cc1nn(CC(F)(F)F)cc1Nc1ncc(Br)c(NCc2ccc(S(N)(=O)=O)cc2)n1	enzyme activity	inhibitor	radiometric	1 µM	remaining activity	80%
O=C(O)[C@H]1[C@H](Cn2nnc3ccccc3c2=O)CC[C@@H]1C(=O)c1ccc(OCCC2CCOCC2)cc1	cell-free assay	–	competition with immobilised ligand	1 µM	remaining binding	81%
c1cc(CN2CCOCC2)cc(Nc2nccc(NCCc3cnc[nH]3)n2)c1	enzyme activity	inhibitor	radiometric	1 µM	remaining activity	73%
COc1cc2ncnc(Nc3ccc(Oc4ccccc4)c(C)c3C)c2cc1OC	enzyme activity	inhibitor	–	1 µM	inhibition	1%
CNC(=O)Nc1ccc2c(c1)[C@@]1(CC2)OC(=O)N(CC(=O)N(Cc2ccc(F)cc2)[C@@H](C)C(F)(F)F)C1=O	cell-free assay	–	competition with immobilised ligand	1 µM	remaining binding	100%
c1cc(CN2CCOCC2)cc(Nc2ncc(C3CC3)c(NCCc3c[nH]cn3)n2)c1	enzyme activity	inhibitor	radiometric	1 µM	remaining activity	7%
COc1cc(/C=C/C(=O)CC(=O)/C=C/c2ccc(O)c(OC)c2)ccc1O	enzyme activity	inhibitor	–	1 µM	activity vs control	14%
